This is an account of results in ChEMBL document CHEMBL3351984, “Structure-based design and synthesis of antiparasitic pyrrolopyrimidines targeting pteridine reductase 1” (J Med Chem, 2014).

Active and inactive are the calls of the source. The calls are words filed in the database; no cut-off is given here.

The first data set has as its system Mus musculus. Put plainly: Toxicity in ICR mouse assessed as transient clinical signs at 30 mg/kg, ip. The following applies: in vivo. The format is organism-based. More on the design: dose 30 mg/kg, route intraperitoneal.
With `Nc1nc(N)c2c(-c3ccccc3)c(-c3ccc(F)cc3)[nH]c2n1`, the Activity result is listed as “Toxic”.

In another data set the test system is Trypanosoma brucei brucei. Put plainly: Antitrypanocidal activity against Trypanosoma brucei brucei Lister 427 infected in ICR mouse assessed as reduction in parasitemia at 30 mg/kg, ip qd administered 24 hrs post infection for 4 consecutive days.
Details: not given
In kind it is functional, organism-based. Further details: dose 30 mg/kg.
Regarding `Nc1nc(N)c2c(-c3ccccc3)c(-c3ccc(F)cc3)[nH]c2n1`, the outcome was Active.

For another data set, the system named is Trypanosoma brucei brucei. The data set can be described thus: Antitrypanocidal activity against bloodstream forms of Trypanosoma brucei brucei Lister 427 after 6 hrs by time-kill assay. In kind it is functional, organism-based.
Details: not given
Take `CC(C)COc1nc(N)nc(N)c1C(C[N+](=O)[O-])c1ccc(F)cc1` (stereo unspecified): the outcome was inactive. `Nc1nc2[nH]c(-c3ccc(CCCN4CCOCC4)cc3)c(-c3ccccc3)c2c(=O)[nH]1`: the result was inactive. On the same count and under the same terms, the same measure for `Nc1nc(N)c(C(C[N+](=O)[O-])c2ccc(F)cc2)c(=O)[nH]1` (stereo unspecified): “inactive”; for `N#Cc1c(-c2cccc(C=O)c2)[nH]c2nc(N)nc(N)c12`: “inactive”; for `Nc1nc(N)c(C(CCc2ccccc2)C[N+](=O)[O-])c(=O)[nH]1` (stereo unspecified): “inactive”. On to `Nc1nc(N)c2c(-c3ccccc3)c(-c3ccccc3)[nH]c2n1`, for which the result was inactive. Regarding `Nc1nc(N)c(C(C[N+](=O)[O-])c2ccc(F)cc2)c(N)n1` (stereo unspecified), the result was inactive. For the compound `N#Cc1c[nH]c2nc(N)nc(N3CCSCC3)c12`, the result was inactive.

For `Nc1nc(N2CCSCC2)c2cc[nH]c2n1`, the result was inactive. Turning to `Nc1nc2[nH]c(-c3ccccc3)c(-c3ccccc3)c2c(=O)[nH]1`, the outcome was inactive. On the same count and under the same terms, with `Nc1nc2[nH]cc(CCc3ccccc3)c2c(=O)[nH]1` the entry was “inactive”.

As to `Nc1nc2[nH]c(-c3ccc(F)cc3)c(-c3ccccc3)c2c(=O)[nH]1`, the result was inactive.

On to `N#Cc1c[nH]c2nc(N)nc(N)c12`, for which the outcome was inactive. Consider `Cc1ccc(C(C[N+](=O)[O-])c2c(N)nc(N)[nH]c2=O)cc1` (stereo unspecified), for which the outcome was inactive. Consider `Cc1ccc(C(C[N+](=O)[O-])c2c(N)nc(N)nc2N)cc1` (stereo unspecified), for which the result was inactive.

In the case of `Nc1nc(N)c2c(-c3ccccc3)c(-c3ccc(F)cc3)[nH]c2n1`, the result was inactive. `Nc1nc(N)c(C(C[N+](=O)[O-])c2ccccc2)c(N)n1` (stereo unspecified): the outcome was inactive. As for `CC(C)Oc1nc(N)nc(N)c1C(C[N+](=O)[O-])c1ccc(F)cc1` (stereo unspecified), the outcome was inactive. On to `Nc1nc(N)c(C(CCc2ccccc2)C[N+](=O)[O-])c(N)n1` (stereo unspecified), for which the outcome was inactive. As for `Nc1nc(N)c(C(C[N+](=O)[O-])c2ccccc2)c(=O)[nH]1` (stereo unspecified), the result was inactive. For the compound `Nc1nc(N)c(C(C[N+](=O)[O-])c2ccc(F)cc2)c(NC2CCCCC2)n1` (stereo unspecified), the outcome was inactive.

`COc1nc(N)nc2[nH]cc(C#N)c12`: the result was inactive.

The next data set concerns Mus musculus. Put plainly: Toxicity in ICR mouse assessed as fatality at 100 mg/kg, ip. In kind it is organism-based. Further details: dose 100 mg/kg, route intraperitoneal. The following applies: in vivo. A digest of the protocol:
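Maximum tolerated dose study in mice at 10, 30 and 100 mg/kg, scoring clinical signs and fatality.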
Turning to `Nc1nc(N)c2c(-c3ccccc3)c(-c3ccc(F)cc3)[nH]c2n1`, the Activity result is “Toxic”.

The test system of the next data set is Mus musculus. The data set can be described thus: Toxicity in ICR mouse assessed as clinical signs at 10 mg/kg, ip. In kind it is organism-based. More on the design: dose 10 mg/kg, route intraperitoneal. The following applies: in vivo.
Consider `Nc1nc(N)c2c(-c3ccccc3)c(-c3ccc(F)cc3)[nH]c2n1`, for which the Activity entry is “Non-toxic”.
